Common to all, as to format: functional
The subject of test [1] is Rattus norvegicus. The test is described as follows: Hypoglycemic activity in normal Wistar rat assessed as variation in glycemia at 10 mg/kg administered via intragastric route after 1.5 hrs by glucose oxidase method relative to control. In a few lines:
(§1)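 Normoglycemic rats (180–220 g), 6 per group, standard pellet diet and water ad libitum. Test agent was suspended in 0.05% Tween 80 in saline and given by gavage. Controls got vehicle at 0.5 mL/100 g. Tail-incision blood was sampled at 0 h and after dosing and read by glucometer. Glycemia change was expressed as % of the 0 h value; ANOVA with Dunnett's test versus vehicle.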

The test system of test [2] is Rattus norvegicus. The test is described as follows: Hypoglycemic activity in normal Wistar rat assessed as variation in glycemia at 10 mg/kg administered via intragastric route after 3 hrs by glucose oxidase method relative to control. Summed up: as §1
Test [3] concerns Rattus norvegicus. Kind of test: Hypoglycemic activity in normal Wistar rat assessed as variation in glycemia at 10 mg/kg administered via intragastric route after 5 hrs by glucose oxidase method relative to control. Summed up:
as §1

Test [4] relates to Rattus norvegicus. Kind of test: Hypoglycemic activity in normal Wistar rat assessed as variation in glycemia at 10 mg/kg administered via intragastric route after 7 hrs by glucose oxidase method relative to control. In a few lines: as §1
The subject of test [5] is Rattus norvegicus. The test is described as follows: Hypoglycemic activity in normal Wistar rat assessed as variation in glycemia at 10 mg/kg administered via intragastric route after 9 hrs by glucose oxidase method relative to control. Summed up: as §1
The test system of test [6] is Rattus norvegicus. Kind of test: Antihyperglycemic activity in streptozotocin-induced diabetic Wistar rat assessed as variation in glycemia at 10 mg/kg administered via intragastric route 7 days after streptozotocin challenge measured after 1.5 hrs of compound administration by glucose oxidase method relative to control. In a few lines:
(§2)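 Diabetes induced by single ip streptozotocin 50 mg/kg in 0.1 M citrate buffer pH 4.5; rats with glucose above 250 mg/dL after 7 days included. Rats 180–220 g, 6 per group. Test agent suspended in 0.05% Tween 80 in saline, given intragastrically; vehicle controls. Tail-vein blood sampled at 0 h and after dosing; glucometer reading; % change calculated from 0 h value.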

Test [7] deals with Rattus norvegicus. The test is described as follows: Antihyperglycemic activity in streptozotocin-induced diabetic Wistar rat assessed as variation in glycemia at 10 mg/kg administered via intragastric route 7 days after streptozotocin challenge measured after 3 hrs of compound administration by glucose oxidase method relative to control. In a few lines: as §2
The test system of test [8] is Rattus norvegicus. Kind of test: Antihyperglycemic activity in streptozotocin-induced diabetic Wistar rat assessed as variation in glycemia at 10 mg/kg administered via intragastric route 7 days after streptozotocin challenge measured after 5 hrs of compound administration by glucose oxidase method relative to control. Summed up:
as §2

Test [9] has as its system Rattus norvegicus. The test is described as follows: Antihyperglycemic activity in streptozotocin-induced diabetic Wistar rat assessed as variation in glycemia at 10 mg/kg administered via intragastric route 7 days after streptozotocin challenge measured after 7 hrs of compound administration by glucose oxidase method relative to control. Summed up:
as §2

The test system of test [10] is Rattus norvegicus. Kind of test: Antihyperglycemic activity in streptozotocin-induced diabetic Wistar rat assessed as variation in glycemia at 10 mg/kg administered via intragastric route 7 days after streptozotocin challenge measured after 9 hrs of compound administration by glucose oxidase method relative to control. In a few lines:
as §2

In the case of `CC(=O)OC[C@H]1O[C@@H](Oc2cc(O)cc3oc(=O)cc(-c4ccc(O)c(O)c4)c23)[C@H](O)[C@@H](O)[C@H]1O`, the Activity in the test on Rattus norvegicus [1] is listed as -9.2%; in the test with Rattus norvegicus [2], -29.9%; in the test on Rattus norvegicus [3] it was -28.6%; with Rattus norvegicus [4] it was -25%; with Rattus norvegicus [5], -30.6%; with Rattus norvegicus [6], -5%. Moreover, the Activity with Rattus norvegicus [7] is on record as -20.7%; in the test on Rattus norvegicus [8] it was -29.5%; in the test with Rattus norvegicus [9], -34.7%; with Rattus norvegicus [10], -37.2%.
For the compound `CC(=O)OC[C@H]1O[C@@H](Oc2cc(O)cc3oc(=O)cc(-c4ccc(O)cc4)c23)[C@H](O)[C@@H](O)[C@H]1O`, the Activity with Rattus norvegicus [1] is on record as -10.3%; with Rattus norvegicus [2] it was -17.8%; with Rattus norvegicus [3] it was -20.9%; in the test on Rattus norvegicus [4], -27.2%; in the test on Rattus norvegicus [5] it was -24%; in the test with Rattus norvegicus [6], -11%. Further, the Activity is recorded as -24.9% in the test on Rattus norvegicus [7], -22.7% with Rattus norvegicus [8], -25.2% in the test on Rattus norvegicus [9] and -27.1% in the test with Rattus norvegicus [10].
As for `COc1ccc(Cl)cc1C(=O)NCCc1ccc(S(=O)(=O)NC(=O)NC2CCCCC2)cc1` [GLYBURIDE], the Activity in the test on Rattus norvegicus [1] is recorded as -8.4%; in the test on Rattus norvegicus [2], -30.1%; in the test on Rattus norvegicus [3], -47.6%; with Rattus norvegicus [4], -41.8%; with Rattus norvegicus [5], -37.1%; in the test with Rattus norvegicus [6], -13.7%. The Activity is -35.5% with Rattus norvegicus [7], -35.9% in the test on Rattus norvegicus [8], -35.2% in the test on Rattus norvegicus [9] and -36.7% in the test on Rattus norvegicus [10].
